By Ki is commonly meant a measure of affinity in units of concentration, obtained from inhibition or displacement. Lower therefore signals higher affinity. In general, IC50 refers to the concentration that inhibits the measured activity by half.

Experiment [1] addresses 5-hydroxytryptamine receptor 4 (Cavia porcellus, UniProt O70528). In words: Displacement of [3H]GR113808 from Dunkin-Hartley guinea pig brain striatum 5HT4R after 30 mins. The procedure, abridged:
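Striatal crude membranes from decapitated guinea pigs, diluted in 50 mM Hepes pH 7.4, were incubated with [3H]17 (0.2 nM final) at 37 °C for 30 min. Separation by rapid filtration on PEI-treated GF/B filters, then scintillation counting. Nonspecific binding was defined with 30 µM 5-HT. Ki was derived as IC50/(1+L/Kd). Mean ± SEM of 3 independent determinations run in duplicate.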
(In general: Displacement assays read how much labelled ligand stays bound in the presence of the test substance.)

The target of experiment [2] is T1, 5-hydroxytryptamine receptor 4 (Homo sapiens, UniProt Q13639). In words: Antagonist activity at Rluc-tagged human 5HT4R expressed in human SH-SY5Y cells assessed as inhibition of serotonin-induced receptor/Gbeta1 coupling by BRET assay. Format: cell-based. The procedure, abridged:
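Cell-free BRET on enriched membranes (5 µg protein in PBS) from […] neuroblastoma cells retrovirally co-expressing Rluc-tagged human 5-HT4R and RGFP-fused Gβ1. Coupling was induced with 100 nM serotonin and inhibited by ligand at 8 log-spaced concentrations. IC50 for 50% inhibition of coupling was computed from the concentration-inhibition curves.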
In general terms: In BRET a luciferase serves as donor, and the signal depends on an acceptor being close.

The target of experiment [3] is T1, 5-hydroxytryptamine receptor 4. In words: Partial agonist activity at Rluc-tagged human 5HT4R expressed in human SH-SY5Y cells assessed as effect on serotonin-induced receptor/Gbeta1 coupling by BRET assay. Format: cell-based. Put shortly:
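BRET on membranes (5 µg protein in PBS) from […] cells co-expressing Rluc-human 5-HT4R and RGFP-Gβ1, with ligand at 10 µM. The baseline recorded without ligand was subtracted, and the BRET ratio was expressed relative to that obtained with 10 µM serotonin. Means ± SEM of 3 determinations.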

SMILES strings stand for the structures. A value given as a limit tells only on which side of the number the result lay.

T1 sequence (Q13639 whole entry, the tested form may be a part): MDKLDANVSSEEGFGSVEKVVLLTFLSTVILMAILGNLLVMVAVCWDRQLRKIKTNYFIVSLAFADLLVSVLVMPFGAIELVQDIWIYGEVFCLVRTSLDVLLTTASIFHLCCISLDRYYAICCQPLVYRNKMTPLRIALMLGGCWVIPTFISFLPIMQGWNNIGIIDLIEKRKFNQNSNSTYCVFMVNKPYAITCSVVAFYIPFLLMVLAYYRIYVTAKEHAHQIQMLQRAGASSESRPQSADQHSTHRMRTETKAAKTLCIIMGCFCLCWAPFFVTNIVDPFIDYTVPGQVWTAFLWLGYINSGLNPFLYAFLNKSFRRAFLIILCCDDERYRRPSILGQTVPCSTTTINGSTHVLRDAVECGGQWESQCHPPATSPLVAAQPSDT
Sequence of 5-hydroxytryptamine receptor 4 (Cavia porcellus, UniProt O70528) (O70528 whole entry): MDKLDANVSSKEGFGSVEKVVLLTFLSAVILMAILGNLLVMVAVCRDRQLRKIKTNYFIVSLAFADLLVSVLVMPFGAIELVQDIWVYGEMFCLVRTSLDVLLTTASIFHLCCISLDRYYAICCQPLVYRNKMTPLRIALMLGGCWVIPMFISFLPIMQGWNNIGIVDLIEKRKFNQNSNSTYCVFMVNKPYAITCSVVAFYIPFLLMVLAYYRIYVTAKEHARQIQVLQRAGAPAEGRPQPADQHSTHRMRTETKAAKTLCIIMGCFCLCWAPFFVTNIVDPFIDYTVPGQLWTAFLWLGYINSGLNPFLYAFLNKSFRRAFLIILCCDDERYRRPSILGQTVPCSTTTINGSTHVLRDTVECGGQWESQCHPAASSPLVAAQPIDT

In turn, `O=C1c2cccc3nc(N4CCCCC4)cc(c23)C(=O)N1CCCN1CCCCC1` showed a Ki in experiment [1] of 344 nM.

On to `O=C1c2cc(N3CCCC3)nc3cccc(c23)CN1CCCN1CCCCC1`, for which the Ki in experiment [1] is more than 1000 nM.

In experiment [1], `O=C1c2cccc3nc(Cl)cc(c23)C(=O)N1CCCN1CCCCC1` registered a Ki of 105 nM. Further, the half-maximal inhibitory concentration (IC50) in experiment [2] turned out to be 453 nM.

`COc1cc(C(=O)NCCCN2CCCCC2)c2ccccc2n1`: the Ki in experiment [1] is more than 1000 nM.

In experiment [1], `O=C1c2cccc3nc(N4CCCC4)cc(c23)C(=O)N1CCCN1CCCCC1` returned a Ki of more than 1000 nM.

In experiment [1], `COc1cc2c3c(cccc3n1)CN(CCCN1CCCCC1)C2=O` registered an inhibitory constant (Ki) of 283 nM. Also, the IC50 in experiment [2] amounted to 916 nM.

`COc1cc2c3c(cccc3n1)C(=O)N(CCCN1CCCCC1)C2=O`: the affinity in experiment [1] corresponds to a Ki of 44 nM. Also, the IC50 in experiment [2] came to 110 nM.

As for `COc1cc(N)c(Cl)cc1C(=O)OCCCN1CCCCC1`, the IC50 in experiment [3] is 49 nM. Moreover, the affinity in experiment [1], expressed as Ki, was 19 nM.

In experiment [1], `COc1cc(C(=O)OCCCN2CCCCC2)c2ccccc2n1` gave an inhibition constant (Ki) of 52 nM. The half-maximal inhibitory concentration (IC50) in experiment [2] was determined as 203 nM.

In the case of `O=C1c2cc(Cl)nc3cccc(c23)CN1CCCN1CCCCC1`, the IC50 in experiment [3] stood at 195 nM. In experiment [1], this molecule gave a Ki of 563 nM.

These data come from ChEMBL document CHEMBL3286104, “Synthesis and structure-activity relationship studies in serotonin 5-HT4 receptor ligands based on a benzo[de][2,6]naphthridine scaffold” (Eur J Med Chem, 2014).
